Experimental data: publication PMC10596003 (ACS Chemical Biology, 2023)
Like-named read-outs stand apart in the source and are kept apart here.

Assays:
SAMHD1 A1 site = SAMHD1 A1 site (Homo sapiens, UniProt Q9Y3Z3); test: fluorescence anisotropy competitive binding assay with 5′-FAM-pdGpdGpdG-3′ probe; details: competition with 5′ FAM-pdGpdGpdG-3′ probe
SAMHD1 [1] = molecular target: T1, SAMHD1 (Homo sapiens, UniProt Q9Y3Z3); test: glutaraldehyde protein cross-linking assay of oligomeric state; details: for D (%), dimer / T (%), tetramer: 500 μM ligand, 600 nM SAMHD1; for effect on oligomeric state: 500 μM analog (dGTPαS 100 μM), 0.6 μM SAMHD1
SAMHD1 [2] = molecular target: T1, SAMHD1; test: malachite green; format: biochemical; details: for IC50: 50 μM GTP and 50 μM dATP, 11-point dose response; for inhibition at 500 µM: read-out: dNTPase inhibition (%, [I] = 500 μM)
[3] = molecular target: SAMHD1 binding to ssDNA32 (Homo sapiens, UniProt Q9Y3Z3); test: fluorescence anisotropy displacement of 5′-FAM-labeled ssDNA32; details: read-out: EC50 ssDNA displacement; 1 μM SAMHD1, 0.5 μM ssDNA32
Outline: (§1)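 SAMHD1 (1 μM) was preincubated with 0.5 μM 5′-FAM-labelled 32mer ssDNA or ssRNA; the two strands have identical base sequences. […] SD from triplicate experiments.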

[4] = molecular target: SAMHD1 binding to ssRNA32 (Homo sapiens, UniProt Q9Y3Z3); test: fluorescence anisotropy displacement of 5′-FAM-labeled ssRNA32; details: read-out: EC50 ssRNA displacement; 1 μM SAMHD1, 0.5 μM ssRNA32
Outline: as §1

Sequence of SAMHD1 A1 site (Q9Y3Z3 whole entry): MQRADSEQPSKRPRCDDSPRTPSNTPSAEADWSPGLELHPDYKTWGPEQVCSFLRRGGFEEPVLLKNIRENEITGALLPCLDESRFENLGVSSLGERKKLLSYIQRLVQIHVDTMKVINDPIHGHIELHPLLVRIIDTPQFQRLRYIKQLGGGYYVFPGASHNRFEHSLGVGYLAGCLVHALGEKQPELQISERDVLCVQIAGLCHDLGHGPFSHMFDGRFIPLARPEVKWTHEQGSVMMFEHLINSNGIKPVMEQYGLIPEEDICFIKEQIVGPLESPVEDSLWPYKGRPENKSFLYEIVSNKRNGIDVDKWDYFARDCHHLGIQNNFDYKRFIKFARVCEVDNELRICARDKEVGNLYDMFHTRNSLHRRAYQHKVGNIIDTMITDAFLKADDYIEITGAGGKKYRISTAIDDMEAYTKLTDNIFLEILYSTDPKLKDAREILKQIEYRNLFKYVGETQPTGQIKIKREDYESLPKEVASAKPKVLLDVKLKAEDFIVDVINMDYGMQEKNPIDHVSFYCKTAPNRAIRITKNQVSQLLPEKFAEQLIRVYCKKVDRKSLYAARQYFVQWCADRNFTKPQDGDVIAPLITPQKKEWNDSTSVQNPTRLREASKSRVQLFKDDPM
T1 sequence (Q9Y3Z3 whole entry): as above
Sequence of SAMHD1 binding to ssDNA32 (Q9Y3Z3 whole entry): as above
Sequence of SAMHD1 binding to ssRNA32 (Q9Y3Z3 whole entry): as above

Row | SMILES | Kd (SAMHD1 A1 site; binding Kd (μM)) [µM] | D (%), dimer (SAMHD1 [1]) [%] | T (%), tetramer (SAMHD1 [1]) [%] | Kd (SAMHD1 A1 site; read-out: binding Kd) [µM] | further results
1 | Nc1nc2c(ncn2[C@H]2C[C@H](O)[C@@H](CO)O2)c(=O)[nH]1 [dG, deoxyguanosine] | 79 ± 20 | 80 | 0 |  | IC50 (SAMHD1 [2]; IC50 (μM)): 130 ± 89 µM; inhibition at 500 µM (SAMHD1 [2]): 65 ± 2.4%
2 | Nc1nc2c(ncn2COCCO)c(=O)[nH]1 [acyclovir] |  | 78 | 0 |  | inhibition at 500 µM (SAMHD1 [2]): 68 ± 31%
3 | Nc1nc2c(ncn2[C@@H]2O[C@H](CO)[C@@H](O)[C@H]2O)c(=O)[nH]1 [rG, guanosine] | 500 ± 185 | 64 | 0 |  | inhibition at 500 µM (SAMHD1 [2]): 6 ± 8.5%
4 | Nc1nc2c([nH]c(=O)n2[C@H]2C[C@H](O)[C@@H](CO)O2)c(=O)[nH]1 [Compound 8-oxo-dG, 8-oxo-deoxyguanosine] | > 1000 | 37 | 0 |  | 
5 | Nc1nc2c(ncn2[C@@H]2O[C@H](COP(=O)(O)OP(=O)(O)O)[C@@H](O)[C@H]2O)c(=O)[nH]1 [GDP] |  | 88 | 0 | 210 ± 32 | effect on oligomeric state (SAMHD1 [1]): can induce dimerization
6 | Nc1nc2c(ncn2[C@H]2C[C@H](OP(=O)(O)O[C@H]3C[C@H](n4cnc5c(N)ncnc54)O[C@@H]3CO)[C@@H](CO)O2)c(=O)[nH]1 [5′-dGpdA-5′] |  | 93 | 0 | 70 ± 13 | 
7 | Nc1ncnc2c1ncn2[C@H]1C[C@H](O)[C@@H](COP(=O)(O)O)O1 [dAMP] |  | 32 | 0 | > 1000 | 
8 | Nc1nc2c(ncn2[C@H]2C[C@H](O)[C@@H](COP(=O)(O)OP(=O)(O)O)O2)c(=O)[nH]1 [dGDP] |  | 39 | 56 | 130 ± 28 | effect on oligomeric state (SAMHD1 [1]): induced tetramerization
9 | Cn1c[n+]([C@@H]2O[C@H](COP(=O)([O-])OP(=O)(O)OP(=O)(O)O)[C@@H](O)[C@H]2O)c2nc(N)[nH]c(=O)c21 [Compound 7-Me-GTP] |  |  |  | > 1000 | 
10 | Nc1nc2c(ncn2[C@H]2C[C@H](O)[C@@H](COP(=O)(O)O)O2)c(=O)[nH]1 [dGMP] |  | 91 | 0 | 140 ± 43 | IC50 (SAMHD1 [2]): 110 ± 47 µM
11 | Nc1nc2c(ncn2[C@@H]2O[C@H](COP(=O)(O)OP(=O)(O)OP(=O)(O)O)[C@@H](O)[C@H]2O)c(=O)[nH]1 [GTP] |  |  | 30 | 61 ± 11 | EC50 [3]: 89 ± 25 µM; effect on oligomeric state (SAMHD1 [1]): induced complete dimerization; EC50 [4]: 170 ± 32 µM
12 | O=C(O)c1cccc(-c2cccc(Br)c2)c1 [Compound 1023, 3′-bromobiphenyl-3-carboxylic acid] | > 500 | 17 | 0 |  | IC50 (SAMHD1 [2]; IC50 (μM)): 220 ± 150 µM
13 | Nc1nc2c(ncn2[C@@H]2O[C@H](COP(=O)(O)O)[C@@H](O)[C@H]2O)c(=O)[nH]1 [GMP] |  | 87 | 0 | 110 ± 41 | 
14 | Nc1nc2c(nc(Br)n2[C@H]2C[C@H](O)[C@@H](CO)O2)c(=O)[nH]1 [Compound 8-bromo-dG, 8-bromo-deoxyguanosine] | > 1000 | 62 | 0 |  | 
15 | Nc1nc2c(ncn2[C@H]2C[C@H](O)[C@@H](COP(O)(=S)OP(=O)(O)OP(=O)(O)O)O2)c(=O)[nH]1 (some centres unmarked) [dGTPαS] |  |  |  |  | effect on oligomeric state (SAMHD1 [1]): induced tetramerization
